Active and inactive are the calls of the source. No cut-off for these calls is given here.
What was measured:
MDA-MB-231 [1] = assay: Cytotoxicity against human MDA-MB-231 cells assessed as reduction in cell viability by cell titer 96 aqueous one solution based assay; type: functional
In short: (§1)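 MDA-MB-231 and MCF-7 breast cancer cells were treated with increasing concentrations of compound. Viability was read by MTS assay, and IC50 values were derived from the concentration–response data.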

MCF7 [2] = assay: Cytotoxicity against human MCF7 cells assessed as reduction in cell viability by cell titer 96 aqueous one solution based assay; type: functional; in short: as §1
MDA-MB-231 [3] = assay: Inhibition of mTORC1 signaling in human MDA-MB-231 cells assessed as intracellular UDP N-acetylglucosamine accumulation after 7 to 24 hrs by 1H-MRS analysis; type: cell-based
In short: (§2)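 MDA-MB-231 cells were treated for 7 or 24 h, and intracellular metabolites were profiled by 1H-MRS. Treated and untreated groups were compared by principal component analysis.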

MDA-MB-231 [4] = assay: Effect on total S6 level in human MDA-MB-231 cells at 20 uM after 12 hrs by RPPA analysis; type: cell-based; settings: mda-mb-231, 12 h
MDA-MB-157 [5] = assay: Cytotoxicity against human MDA-MB-157 cells assessed as reduction in cell viability up to 10 uM after 24 to 72 hrs by cell titer 96 aqueous one solution based assay; type: functional
In short: (§3)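 Triple-negative breast cancer cells were incubated with compound for 24, 48 or 72 h. Viability was then measured by MTS assay across a concentration series.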

MDA-MB-231 [6] = assay: Inhibition of mTORC1 signaling in human MDA-MB-231 cells assessed as phenylalanine accumulation after 7 to 24 hrs by 1H-MRS analysis; type: cell-based; in short: as §2
MDA-MB-231 [7] = assay: Inhibition of mTORC1 signaling in human MDA-MB-231 cells assessed as tyrosine accumulation after 7 to 24 hrs by 1H-MRS analysis; type: cell-based; in short: as §2
MDA-MB-231 [8] = assay: Inhibition of PI3K/AKT in human MDA-MB-231 cells assessed as reduction in mTOR phosphorylation at Ser2448 at 20 uM after 12 hrs by RPPA analysis; type: cell-based
MDA-MB-231 [9] = assay: Inhibition of mTORC1 signaling in human MDA-MB-231 cells assessed as aspartate accumulation after 7 to 24 hrs by 1H-MRS analysis; type: cell-based; in short: as §2
MDA-MB-157 [10] = assay: Induction of apoptosis in human MDA-MB-157 cells assessed as increase in caspase 3/7 activity up to 10 uM by Caspase-Glo 3/7 luciferase-based assay; type: functional, cell-based
In short: (§4)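 Cells were treated with a range of compound concentrations. Apoptosis was read as caspase-3/7 activity using a luciferase-based luminescent assay.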

MDA-MB-157 [11] = assay: Cytotoxicity against human MDA-MB-157 cells assessed as reduction in cell viability up to 10 uM in presence of bovine serum albumin by cell titer 96 aqueous one solution based assay; type: functional
In short: (§5)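 Viability was measured by MTS after treating triple-negative breast cancer cells in serum-free medium, either alone or with BSA added to the serum-free medium, across a concentration series.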

[12] = target: T1, Acetyl-CoA carboxylase (Homo sapiens) (UniProt Q13085+O00763); assay: Increase in ACC phosphorylation at Ser79 in human MDA-MB-231 cells at 20 uM after 12 hrs by RPPA analysis; type: cell-based
MDA-MB-231 [13] = assay: Inhibition of mTORC1 signaling in human MDA-MB-231 cells assessed as reduction in S6 phosphorylation at Ser236 at 20 uM after 12 hrs by RPPA analysis; type: cell-based
MDA-MB-231 [14] = assay: Cytotoxicity against human MDA-MB-231 cells assessed as reduction in cell viability up to 10 uM in serum-free medium by cell titer 96 aqueous one solution based assay; type: functional; in short: as §5
MDA-MB-231 [15] = assay: Inhibition of mTORC1 signaling in human MDA-MB-231 cells assessed as glutamine accumulation after 7 to 24 hrs by 1H-MRS analysis; type: cell-based; in short: as §2
MDA-MB-157 [16] = assay: Induction of apoptosis in human MDA-MB-157 cells assessed as increase in cleaved PARP level up to 10 uM by Western blot analysis; type: functional, cell-based
In short: (§6)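 Cells were treated with a range of compound concentrations. Apoptosis was assessed by Western blot detection of cleaved poly-ADP ribose polymerase (PARP).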

MDA-MB-231 [17] = assay: Inhibition of mTORC1 signaling in human MDA-MB-231 cells assessed as reduction in S6 phosphorylation at Ser235 at 20 uM after 12 hrs by RPPA analysis; type: cell-based
MDA-MB-231 [18] = assay: Inhibition of mTORC1 signaling in human MDA-MB-231 cells assessed as proline accumulation after 7 to 24 hrs by 1H-MRS analysis; type: cell-based; in short: as §2
MDA-MB-157 [19] = assay: Inhibition of mTORC1 signaling in human MDA-MB-157 cells assessed as reduction in […] at 10 uM by Western blot analysis; type: cell-based
[20] = target: T2, AMP-activated protein kinase, AMPK (Homo sapiens) (UniProt P54646+O43741+P54619+Q9UGJ0+Q9Y478+Q13131+Q9UGI9); assay: Increase in AMPK phosphorylation at T172 in human MDA-MB-231 cells at 20 uM after 12 hrs by RPPA analysis; type: cell-based
MDA-MB-231 [21] = assay: Induction of apoptosis in human MDA-MB-231 cells assessed as increase in caspase 3/7 activity by Caspase-Glo 3/7 luciferase-based assay; type: functional, cell-based; in short: as §4
MDA-MB-231 [22] = assay: Inhibition of mTORC1 signaling in human MDA-MB-231 cells assessed as glycine accumulation after 7 to 24 hrs by 1H-MRS analysis; type: cell-based; in short: as §2
MDA-MB-231 [23] = assay: Inhibition of mTORC1 signaling in human MDA-MB-231 cells assessed as intracellular UDP-glucose accumulation after 7 to 24 hrs by 1H-MRS analysis; type: cell-based; in short: as §2
MDA-MB-231 [24] = assay: Cytotoxicity against human MDA-MB-231 cells assessed as reduction in cell viability after 24 to 72 hrs by cell titer 96 aqueous one solution based assay; type: functional; in short: as §3
MDA-MB-231 [25] = assay: Inhibition of mTORC1 signaling in human MDA-MB-231 cells assessed as reduction in […] at 10 uM by Western blot analysis; type: cell-based
MDA-MB-231 [26] = assay: Effect on total p70S6K level in human MDA-MB-231 cells at 20 uM after 12 hrs by RPPA analysis; type: cell-based; settings: mda-mb-231, 12 h
MDA-MB-231 [27] = assay: Inhibition of PI3K/AKT in human MDA-MB-231 cells assessed as reduction in mTOR phosphorylation at Ser2448 up to 10 uM by Western blot analysis; type: cell-based
MDA-MB-231 [28] = assay: Inhibition of mTORC1 signaling in human MDA-MB-231 cells assessed as reduction in p70S6K phosphorylation at Thr389 at 20 uM after 12 hrs by RPPA analysis; type: cell-based
MDA-MB-231 [29] = assay: Inhibition of mTORC1 signaling in human MDA-MB-231 cells assessed as alanine accumulation after 7 to 24 hrs by 1H-MRS analysis; type: cell-based; in short: as §2
MDA-MB-157 [30] = assay: Inhibition of PI3K/AKT in human MDA-MB-157 cells assessed as reduction in mTOR phosphorylation at Ser2448 up to 10 uM by Western blot analysis; type: cell-based
MCF7 [31] = assay: Inhibition of PI3K/AKT in human MCF7 cells assessed as reduction in mTOR phosphorylation at Ser2448 at 20 uM after 12 hrs by RPPA analysis; type: cell-based
MDA-MB-231 [32] = assay: Inhibition of mTORC1 signaling in human MDA-MB-231 cells assessed as reduction in S6 phosphorylation at Ser244 at 20 uM after 12 hrs by RPPA analysis; type: cell-based
MDA-MB-157 [33] = assay: Cytotoxicity against human MDA-MB-157 cells assessed as reduction in cell viability up to 10 uM in serum-free medium by cell titer 96 aqueous one solution based assay; type: functional; in short: as §5
MDA-MB-231 [34] = assay: Induction of apoptosis in human MDA-MB-231 cells assessed as increase in cleaved PARP level up to 10 uM by Western blot analysis; type: functional, cell-based; in short: as §6
MDA-MB-231 [35] = assay: Inhibition of mTORC1 signaling in human MDA-MB-231 cells assessed as reduction in S6 phosphorylation at Ser240 at 20 uM after 12 hrs by RPPA analysis; type: cell-based
[36] = target: T2, AMP-activated protein kinase, AMPK (Homo sapiens); assay: Increase in AMPK phosphorylation at T172 in human MCF7 cells at 20 uM after 12 hrs by RPPA analysis; type: cell-based
[37] = target: T1, Acetyl-CoA carboxylase (Homo sapiens); assay: Increase in ACC phosphorylation at Ser79 in human MCF7 cells at 20 uM after 12 hrs by RPPA analysis; type: cell-based

`CCCCCCCCCOc1cccc2c(CCN)c[nH]c12` gave an IC50 (MDA-MB-231 [1]) of 8 µM and an IC50 (MCF7 [2]) of 15 µM.
Compound `CCCCCCCCOc1ccc2[nH]cc(CCN)c2c1` has an IC50 (MDA-MB-231 [1]) of 7.3 µM and an IC50 (MCF7 [2]) of 13 µM.
Work on `CCCCCCCCCCCCOc1cccc2c(CCN)c[nH]c12` yielded an IC50 (MDA-MB-231 [1]) of 4.6 µM and an IC50 (MCF7 [2]) of 8.6 µM.
For `CCCCCCCCCCCCOc1ccc2[nH]cc(CCN)c2c1.Cl`, the inhibition (MDA-MB-231 [3]) was “Active”, the Activity (MDA-MB-231 [4]) was “Non-Toxic” and the Activity (MDA-MB-157 [5]) was “Active”. For the same compound, the inhibition (MDA-MB-231 [6]) was “Active”, the inhibition (MDA-MB-231 [7]) was “Active” and the inhibition (MDA-MB-231 [8]) was “inactive”. The inhibition (MDA-MB-231 [9]) was “Active”, the Activity (MDA-MB-157 [10]) was “Active” and the Activity (MDA-MB-157 [11]) was “Active”. The Activity [12] was “Active”, the inhibition (MDA-MB-231 [13]) was “Active” and the Activity (MDA-MB-231 [14]) was “inactive”. The IC50 (MDA-MB-231 [1]) was 4.6 µM, the inhibition (MDA-MB-231 [15]) was “Active” and the Activity (MDA-MB-157 [16]) was “Active”. For the same compound, the inhibition (MDA-MB-231 [17]) was “Active”, the inhibition (MDA-MB-231 [18]) was “Active” and the inhibition (MDA-MB-157 [19]) was “Active”. For the same compound, the Activity [20] was “Active”, the Activity (MDA-MB-231 [21]) was “Dose-dependent effect” and the inhibition (MDA-MB-231 [22]) was “Active”. The inhibition (MDA-MB-231 [23]) was “Active”, the Activity (MDA-MB-231 [24]) was “Active” and the inhibition (MDA-MB-231 [25]) was “Active”. The Activity (MDA-MB-231 [26]) was “Non-Toxic”, the inhibition (MDA-MB-231 [27]) was “inactive” and the inhibition (MDA-MB-231 [28]) was “Active”. The inhibition (MDA-MB-231 [29]) was “Active”, the inhibition (MDA-MB-157 [30]) was “inactive” and the inhibition (MCF7 [31]) was “inactive”. The inhibition (MDA-MB-231 [32]) was “Active”, the Activity (MDA-MB-157 [33]) was “Active” and the Activity (MDA-MB-231 [34]) was “Active”. For the same compound, the IC50 (MCF7 [2]) was 5.1 µM, the inhibition (MDA-MB-231 [35]) was “Active” and the Activity [36] was “Active”. The Activity [37] was “Active”.
`CCCCCCCCCCCCOc1cccc2[nH]cc(CCN)c12` showed an IC50 (MDA-MB-231 [1]) of 4.1 µM and an IC50 (MCF7 [2]) of 5 µM.
For `N#CCCCCCCOc1ccc2[nH]cc(CCN)c2c1`, the IC50 (MDA-MB-231 [1]) was over 50 µM and the IC50 (MCF7 [2]) was over 50 µM.
Work on `NCCc1c[nH]c2ccc(OCc3ccc(COc4ccc5[nH]cc(CCN)c5c4)cc3)cc12` yielded an IC50 (MDA-MB-231 [1]) of 20 µM and an IC50 (MCF7 [2]) of 24 µM.
`CCCCCCCCCCOc1ccc2[nH]cc(CCN)c2c1` showed an IC50 (MDA-MB-231 [1]) of 4.4 µM and an IC50 (MCF7 [2]) of 9 µM.
In the case of `NCCc1c[nH]c2ccc(OCc3cccc(COc4ccc5[nH]cc(CCN)c5c4)c3)cc12`, the IC50 (MDA-MB-231 [1]) is reported as 18 µM and the IC50 (MCF7 [2]) is reported as 22 µM.

Source: ChEMBL document CHEMBL4130528, “Serotonin Analogues as Inhibitors of Breast Cancer Cell Growth” (ACS Med Chem Lett, 2017)
